Source: article PMC4090938 (Molecular cell, 2014)

Columns and labels:
[1] = tested on: Erk-MAP kinase in Grb2-/- mESCs; experiment: Erk-MAP kinase activation; assay type: cell-based, mouse; conditions: SU5402 10 μM
In short: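 Grb2-/- mouse ES cells (line described previously) were transfected with Lipofectamine LTX. Constructs were WT or chimeric Grb2 in pCAGGS, driven by a β-actin promoter. Cells were selected with puromycin for 48 h before analysis.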

Grb2-/- mESCs = experiment: mESC priming; assay type: cell-based, mouse; conditions: Grb2-/- mESCs expressing the construct; Nanog/Dnmt3b expression signature
In short: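 Grb2-/- mESCs were transfected (Lipofectamine LTX) with WT or chimeric Grb2 in pCAGGS under a β-actin promoter, then puromycin-selected for 48 h before analysis. Dnmt3b levels were quantified as mean ± standard deviation (n=3). Regular colonies were also immunostained for Nanog and Dnmt3b.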

Ptpn11 = target: T1, Ptpn11 (Mus musculus, UniProt P35235); experiment: FLAG IP of FLAG-tagged Grb2 constructs compared with Ptpn11 level in cell lysate; assay type: cell-based; conditions: Ptpn11 in FLAG IP versus cell lysate, mESCs; data not shown
T1 sequence (P35235 1-593): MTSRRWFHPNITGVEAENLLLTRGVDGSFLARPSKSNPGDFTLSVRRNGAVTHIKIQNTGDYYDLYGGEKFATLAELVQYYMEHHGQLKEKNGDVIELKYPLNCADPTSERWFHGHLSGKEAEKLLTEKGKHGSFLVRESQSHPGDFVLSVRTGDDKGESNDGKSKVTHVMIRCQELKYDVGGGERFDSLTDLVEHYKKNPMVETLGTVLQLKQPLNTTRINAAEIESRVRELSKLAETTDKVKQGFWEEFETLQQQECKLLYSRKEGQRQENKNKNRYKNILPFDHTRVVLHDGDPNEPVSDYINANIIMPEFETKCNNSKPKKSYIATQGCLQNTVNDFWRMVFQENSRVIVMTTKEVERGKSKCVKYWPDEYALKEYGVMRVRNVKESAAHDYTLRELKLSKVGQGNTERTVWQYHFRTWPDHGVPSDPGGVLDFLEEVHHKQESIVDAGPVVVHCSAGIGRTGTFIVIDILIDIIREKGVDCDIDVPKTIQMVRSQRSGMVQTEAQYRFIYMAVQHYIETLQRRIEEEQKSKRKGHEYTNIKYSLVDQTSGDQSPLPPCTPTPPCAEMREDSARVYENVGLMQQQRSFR

Compound: Cc1c[nH]c(/C=C2\C(=O)Nc3ccccc32)c1CCC(=O)O [SU5402]
- effect on activation of Erk-MAP kinase by chGrb2(Ptpn11_pY580) or WT Grb2 [1]: blocked

Compound: WT Grb2: vector-derived FLAG-tagged wild-type Grb2 adaptor protein
- restoration of mESC priming (Grb2-/- mESCs): reestablished
- Ptpn11 in the cell engaged (Ptpn11): approximately 20%
